# Measured values published in ChEMBL document CHEMBL3616437, “Thiazole compounds with activity against Cryptococcus gattii and Cryptococcus neoformans in vitro” (Eur J Med Chem, 2015).
# pIC50: −log10 of the molar value.
# Legend:
# [1] = tested on: Cryptococcus gattii species complex; experiment: Antifungal activity against Cryptococcus gattii L28/02 after 48 to 72 hrs by broth microdilution method; type: functional, Cryptococcus bacillisporus
# How it was run: (§1)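 CLSI M27-A3 broth microdilution in RPMI with L-glutamine, buffered to pH 7.0 with 0.165 M MOPS. Colonies grown twice on SDA, 48 h at 35°C. Inoculum set to 70% transmittance at 530 nm, then diluted to 1-5 x10^3 cells/mL. Test agents dissolved in DMSO, serially diluted, tested at 0.1 to 62.5 µM. Plates held at 35°C for 48-72 h. MIC is the lowest concentration giving an optically clear well, read visually against drug-free growth controls.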
# [2] = tested on: Cryptococcus neoformans; experiment: Antifungal activity against Cryptococcus neoformans 5396 after 48 to 72 hrs by broth microdilution method; type: functional
# How it was run: (§2)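 CLSI M27-A3 broth microdilution. Isolates subcultured twice on SDA, 48 h at 35°C. Saline suspension adjusted to 70% transmittance at 530 nm, then diluted to 1-5 x10^3 cells/mL in RPMI with L-glutamine, 0.165 M MOPS, pH 7.0. Compounds in DMSO, tested at […]. 35°C for 48-72 h. MIC read visually as the lowest concentration giving an optically clear well.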
# [3] = tested on: Cryptococcus neoformans; experiment: Antifungal activity against Cryptococcus neoformans 96806 after 48 to 72 hrs by broth microdilution method; type: functional; how it was run: as §2
# [4] = tested on: Cryptococcus gattii species complex; experiment: Antifungal activity against Cryptococcus gattii 135L/03 after 48 to 72 hrs by broth microdilution method; type: functional, Cryptococcus bacillisporus; how it was run: as §1
# [5] = tested on: Cryptococcus neoformans; experiment: Antifungal activity against Cryptococcus neoformans F10 after 48 to 72 hrs by broth microdilution method; type: functional; how it was run: as §2
# [6] = tested on: Cryptococcus gattii species complex; experiment: Antifungal activity against Cryptococcus gattii ICB181 after 48 to 72 hrs by broth microdilution method; type: functional, Cryptococcus bacillisporus; how it was run: as §1
# [7] = Selectivity index, ratio of IC50 for African green monkey Vero cells to MIC for Cryptococcus neoformans ATCC 24067; type: toxicity, cell-based
# [8] = tested on: Cryptococcus gattii species complex; experiment: Antifungal activity against Cryptococcus gattii L24/01 after 48 to 72 hrs by broth microdilution method; type: functional, Cryptococcus bacillisporus; how it was run: as §1
# [9] = tested on: Cryptococcus neoformans; experiment: Antifungal activity against Cryptococcus neoformans ATCC 62066 after 48 to 72 hrs by broth microdilution method; type: functional
# [10] = tested on: Cryptococcus neoformans; experiment: Antifungal activity against Cryptococcus neoformans CN31 after 48 to 72 hrs by broth microdilution method; type: functional; how it was run: as §2
# [11] = tested on: Cryptococcus bacillisporus; experiment: Antifungal activity against Cryptococcus gattii ATCC 32608 after 48 to 72 hrs by broth microdilution method; type: functional; how it was run: as §1
# [12] = tested on: Vero; experiment: Cytotoxicity against African green monkey Vero cells assessed as cell viability measured after 48 hrs by MTT assay; type: cell-based; conditions: Chlorocebus sabaeus
# How it was run: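 VERO cells in D-MEM with 5% FBS, used up to 20 passages. Seeded 1 x 10^4 cells/well, pre-incubated 24 h at 37°C. Exposed 48 h at 37°C, 5% CO2, to eight nonserial dilutions from 100 to 0.0128 µM, with 0.5% DMSO control. MTT reduction read-out, corrected for background and blank. IC50 reported as median with 95% CI. Triplicate, two independent experiments.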
# [13] = tested on: Cryptococcus gattii species complex; experiment: Antifungal activity against Cryptococcus gattii 1913ER after 48 to 72 hrs by broth microdilution method; type: functional, Cryptococcus bacillisporus; how it was run: as §1
# [14] = tested on: Cryptococcus gattii species complex; experiment: Antifungal activity against Cryptococcus gattii 23/10993 after 48 to 72 hrs by broth microdilution method; type: functional, Cryptococcus bacillisporus; how it was run: as §1
# [15] = tested on: Cryptococcus neoformans; experiment: Antifungal activity against Cryptococcus neoformans LMM820 after 48 to 72 hrs by broth microdilution method; type: functional; how it was run: as §2
# [16] = tested on: Cryptococcus gattii species complex; experiment: Antifungal activity against Cryptococcus gattii 547/OTTI-97-PI-10 after 48 to 72 hrs by broth microdilution method; type: functional, Cryptococcus bacillisporus; how it was run: as §1
# [17] = tested on: Cryptococcus gattii species complex; experiment: Antifungal activity against Cryptococcus gattii LMM818 after 48 to 72 hrs by broth microdilution method; type: functional, Cryptococcus bacillisporus; how it was run: as §1
# [18] = tested on: Cryptococcus neoformans; experiment: Antifungal activity against Cryptococcus neoformans 27JF after 48 to 72 hrs by broth microdilution method; type: functional; how it was run: as §2
# [19] = tested on: Cryptococcus gattii species complex; experiment: Antifungal activity against Cryptococcus gattii 196L/03 after 48 to 72 hrs by broth microdilution method; type: functional, Cryptococcus bacillisporus; how it was run: as §1
# [20] = Cytotoxicity against C57BL/6 mouse peritoneal macrophages assessed as cell viability measured after 48 hrs by MTT assay; type: cell-based; conditions: C57BL/6, Peritoneal macrophage cell
# How it was run: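 Thioglycollate-elicited peritoneal macrophages from male C57BL/6 mice, 6–8 weeks old, in RPMI with 10% FBS. Seeded 1 x 10^5 cells/well, pre-incubated 24 h at 37°C. Exposed 48 h at 37°C, 5% CO2, to eight nonserial dilutions from 100 to 0.0128 µM, with 0.5% DMSO control. MTT read-out, % inhibition versus DMSO control. IC50 reported as median with 95% CI. Triplicate, two independent experiments.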
# [21] = tested on: Cryptococcus neoformans; experiment: Antifungal activity against Cryptococcus neoformans 28JF after 48 to 72 hrs by broth microdilution method; type: functional; how it was run: as §2
# [22] = tested on: Cryptococcus gattii species complex; experiment: Antifungal activity against Cryptococcus gattii L27/01 after 48 to 72 hrs by broth microdilution method; type: functional, Cryptococcus bacillisporus; how it was run: as §1
# [23] = tested on: Cryptococcus neoformans; experiment: Antifungal activity against Cryptococcus neoformans VM-MCMMPI after 48 to 72 hrs by broth microdilution method; type: functional; how it was run: as §2
# [24] = tested on: Cryptococcus neoformans; experiment: Antifungal activity against Cryptococcus neoformans WP after 48 to 72 hrs by broth microdilution method; type: functional; how it was run: as §2
# [25] = Selectivity index, ratio of IC50 for C57BL/6 mouse peritoneal macrophages to MIC for Cryptococcus neoformans ATCC 24067
# How it was run: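 SI = IC50/MIC. Thioglycollate-elicited peritoneal macrophages from C57BL/6 mice are seeded at 1 x 10^5/well. They are exposed for 48 h at 37°C to eight concentrations from 100 to 0.0128 µM. Viability read by MTT versus 0.5% DMSO control, triplicate in two experiments.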
# [26] = tested on: Cryptococcus neoformans; experiment: Antifungal activity against Cryptococcus neoformans ATCC 24067 after 48 to 72 hrs by broth microdilution method; type: functional; how it was run: as §2
# [27] = tested on: Cryptococcus neoformans; experiment: Antifungal activity against Cryptococcus neoformans ATCC 28957 after 48 to 72 hrs by broth microdilution method; type: functional; how it was run: as §2
# [28] = tested on: Cryptococcus gattii species complex; experiment: Ratio of compound MIC for Cryptococcus gattii ICB181 in presence of amphotericin B to compound MIC for Cryptococcus gattii ICB181 in absence of amphotericin B by checkerboard microtiter test; type: functional, Cryptococcus bacillisporus
# How it was run: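 Checkerboard microdilution: eight two-fold dilutions of test compound (0.11 to 15.6 µM) crossed with amphotericin B (0.025 to 3.9 µM, in DMSO) or fluconazole (0.48 to 62.5 µM, in water). Inoculum per CLSI M27-A3 in RPMI-MOPS pH 7.0, 1-5 x10^3 cells/mL. Growth 48 to 72 h. Effective MIC is the combination concentration giving complete inhibition. FICs derived from MICs in combination versus alone.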
smiles,measurement,setting,value
OC(Cn1cncn1)(Cn1cncn1)c1ccc(F)cc1F [FLUCONAZOLE],MFC,[1],> 62.5 µM
same,MIC,[1],26 µM
same,MFC,[2],62.5 µM
same,MIC,[2],23.4 µM
same,MFC,[3],> 62.5 µM
same,MIC,[3],31.2 µM
same,MFC,[4],31.3 µM
same,MIC,[4],7.8 µM
same,MFC,[5],> 62.5 µM
same,MIC,[5],10.4 µM
same,MFC,[6],62.5 µM
same,MIC,[6],10.4 µM
same,selectivity ratio,[7],15.7
same,MFC,[8],> 62.5 µM
same,MIC,[8],13 µM
same,MFC,[9],> 62.5 µM
same,MIC,[9],13 µM
same,MFC,[10],31.2 µM
same,MIC,[10],6.5 µM
same,MFC,[11],62.5 µM
same,MIC,[11],13 µM
same,pIC50,[12],< 4.00
same,MFC,[13],> 62.5 µM
same,MIC,[13],13 µM
same,MFC,[14],> 62.5 µM
same,MIC,[14],13 µM
same,MFC,[15],62.5 µM
same,MIC,[15],13 µM
same,MFC,[16],> 62.5 µM
same,MIC,[16],13 µM
same,MFC,[17],> 62.5 µM
same,MIC,[17],20.8 µM
same,MFC,[18],> 62.5 µM
same,MIC,[18],10.4 µM
same,MFC,[19],> 62.5 µM
same,MIC,[19],26 µM
same,pIC50,[20],< 4.00
same,MFC,[21],> 62.6 µM
same,MIC,[21],7.8 µM
same,MFC,[22],> 62.5 µM
same,MIC,[22],41.7 µM
same,MFC,[23],15.6 µM
same,MIC,[23],11.7 µM
same,MFC,[24],> 62.5 µM
same,MIC,[24],15.6 µM
same,Ratio,[25],15.74
same,MIC,[26],7.8 µM
same,MFC,[27],62.5 µM
same,MIC,[27],3.2 µM
COc1ccc(-c2csc(N/N=C/C3CCCCC3)n2)cc1,MFC,[1],7.8 µM
same,MIC,[1],4.2 µM
same,MFC,[2],3.9 µM
same,MIC,[2],2.2 µM
same,MFC,[3],1.9 µM
same,MIC,[3],1.9 µM
same,MFC,[4],3.9 µM
same,MIC,[4],2.6 µM
same,MFC,[5],3.9 µM
same,MIC,[5],2.2 µM
same,MFC,[6],1.9 µM
same,MIC,[6],1.4 µM
same,selectivity ratio,[7],52.6
same,MFC,[8],3.9 µM
same,MIC,[8],2.9 µM
same,MFC,[9],7.8 µM
same,MIC,[9],1.9 µM
same,MFC,[10],3.9 µM
same,MIC,[10],1.9 µM
same,MFC,[11],3.9 µM
same,MIC,[11],2.9 µM
same,pIC50,[12],< 4.00
same,MFC,[13],3.9 µM
same,MIC,[13],2.2 µM
same,MFC,[14],3.9 µM
same,MIC,[14],2.6 µM
same,fractional inhibitory concentration index (FICI),[28],1.73
same,MFC,[15],7.8 µM
same,MIC,[15],3.2 µM
same,MFC,[16],3.9 µM
same,MIC,[16],2.6 µM
same,MFC,[17],7.8 µM
same,MIC,[17],4.5 µM
same,MFC,[18],7.8 µM
same,MIC,[18],3.5 µM
same,MFC,[19],3.9 µM
same,MIC,[19],2.9 µM
same,pIC50,[20],< 4.00
same,MFC,[21],7.8 µM
same,MIC,[21],3.5 µM
same,MFC,[22],3.9 µM
same,MIC,[22],2.2 µM
same,MFC,[23],3.9 µM
same,MIC,[23],2.2 µM
same,MFC,[24],3.9 µM
same,MIC,[24],3.2 µM
same,Ratio,[25],52.63
same,MIC,[26],1.9 µM
same,MFC,[27],3.9 µM
same,MIC,[27],2.2 µM
